Test results as given in ChEMBL document CHEMBL1146056, “Microwave-accelerated synthesis of P1'-extended HIV-1 protease inhibitors encompassing a tertiary alcohol in the transition-state mimicking scaffold” (J Med Chem, 2006).

How the values were obtained:
[1] = tested on: Human immunodeficiency virus 1; assay: Antiviral activity against HIV1 in MT4 cells; type: functional, organism-based; settings: Human immunodeficiency virus 1, MT4
Method in brief: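 HIV-1-infected MT4 cells; antiviral activity reported as EC50 (µM).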

MT4 = assay: Cytotoxicity against MT4 cells; type: functional; settings: Homo sapiens
Method in brief: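 Cytotoxicity reported as CC50 (µM).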

[2] = biological target: Human immunodeficiency virus type 1 protease (Human immunodeficiency virus 1, UniProt Q72874); assay: Inhibition of HIV1 protease
[3] = Permeability in Caco-2 cells at 10 uM; type: ADME, cell-based; settings: human, read-out: permeability
Method in brief: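 Caco-2 cell monolayer; membrane permeation expressed as apparent permeability Papp (10^-6 cm/s).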

[4] = Intrinsic clearance in human liver microsome at 2 uM; type: ADME; settings: liver microsomes
Method in brief: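 Stability in liver microsome homogenate, expressed as intrinsic clearance (Clint, µL/min/mg).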

Row | Structure (SMILES) | EC50 [1] [nM] | CC50 (MT4) [nM] | Ki [2] [nM] | Papp at 10 µM [3] [×10⁻⁶ cm/s] | microsomal CLint at 2 µM [4] [µL/min/mg]
1 | COC(=O)N[C@H](C(=O)NN(Cc1ccc(/C=C/c2ccccc2)cc1)C[C@@](O)(Cc1ccccc1)C(=O)N[C@H]1c2ccccc2C[C@H]1O)C(C)(C)C | > 10000 | > 10000 |  |  | 
2 | COC(=O)N[C@H](C(=O)NN(Cc1cccc(-c2ccccn2)c1)C[C@@](O)(Cc1ccccc1)C(=O)N[C@H]1c2ccccc2C[C@H]1O)C(C)(C)C | > 10000 | 4400 | 15 |  | 
3 | COC(=O)N[C@H](C(=O)NN(Cc1cccc(C#Cc2ccccn2)c1)C[C@@](O)(Cc1ccccc1)C(=O)N[C@H]1c2ccccc2C[C@H]1O)C(C)(C)C | > 10000 | > 10000 | 22 |  | 
4 | COC(=O)N[C@H](C(=O)NN(Cc1cccc(-c2cccnc2)c1)C[C@@](O)(Cc1ccccc1)C(=O)N[C@H]1c2ccccc2C[C@H]1O)C(C)(C)C | > 10000 | 6800 | 12 | 11 | 190
5 | COC(=O)N[C@H](C(=O)NN(Cc1cccc(/C=C/c2ccccc2)c1)C[C@@](O)(Cc1ccccc1)C(=O)N[C@H]1c2ccccc2C[C@H]1O)C(C)(C)C | > 10000 | > 10000 | 14 |  | 
6 | COC(=O)N[C@H](C(=O)NN(Cc1ccc(-c2cnccn2)cc1)C[C@@](O)(Cc1ccccc1)C(=O)N[C@H]1c2ccccc2C[C@H]1O)C(C)(C)C | 1000 | 7800 | 2.1 |  | 
7 | COC(=O)N[C@H](C(=O)NN(Cc1ccc(C#Cc2cccnc2)cc1)C[C@@](O)(Cc1ccccc1)C(=O)N[C@H]1c2ccccc2C[C@H]1O)C(C)(C)C | 750 | > 10000 | 7.8 |  | 
8 | COC(=O)N[C@H](C(=O)NN(Cc1ccc(-c2cc3ccccc3s2)cc1)C[C@@](O)(Cc1ccccc1)C(=O)N[C@H]1c2ccccc2C[C@H]1O)C(C)(C)C | > 10000 | > 10000 |  |  | 
9 | COC(=O)N[C@H](C(=O)NN(Cc1ccc(Br)cc1)C[C@@](O)(Cc1ccccc1)C(=O)N[C@H]1c2ccccc2C[C@H]1O)C(C)(C)C | 1100 | > 10000 |  |  | 
10 | COC(=O)N[C@H](C(=O)NN(Cc1ccc(-c2ccccn2)cc1)C[C@@](O)(Cc1ccccc1)C(=O)N[C@H]1c2ccccc2C[C@H]1O)C(C)(C)C | 900 | > 10000 |  |  | 
11 | COC(=O)N[C@H](C(=O)NN(Cc1ccc(C#Cc2ccccn2)cc1)C[C@@](O)(Cc1ccccc1)C(=O)N[C@H]1c2ccccc2C[C@H]1O)C(C)(C)C | 1000 | 4900 | 9 |  | 
12 | COC(=O)N[C@H](C(=O)NN(Cc1cccc(C#Cc2cccnc2)c1)C[C@@](O)(Cc1ccccc1)C(=O)N[C@H]1c2ccccc2C[C@H]1O)C(C)(C)C | > 10000 | > 10000 | 18 |  | 
13 | COC(=O)N[C@H](C(=O)NN(Cc1ccc(-c2ccccc2)cc1)C[C@@](O)(Cc1ccccc1)C(=O)N[C@H]1c2ccccc2C[C@H]1O)C(C)(C)C | 700 | > 10000 |  |  | 
14 | COC(=O)N[C@H](C(=O)NN(Cc1cccc(-c2ccncc2)c1)C[C@@](O)(Cc1ccccc1)C(=O)N[C@H]1c2ccccc2C[C@H]1O)C(C)(C)C | 2000 | > 10000 | 93 |  | 
15 | COC(=O)N[C@H](C(=O)NN(Cc1ccc(-c2c(C)noc2C)cc1)C[C@@](O)(Cc1ccccc1)C(=O)N[C@H]1c2ccccc2C[C@H]1O)C(C)(C)C | 1100 | > 10000 | 3.8 |  | 
16 | COC(=O)N[C@H](C(=O)NN(Cc1cccc(Br)c1)C[C@@](O)(Cc1ccccc1)C(=O)N[C@H]1c2ccccc2C[C@H]1O)C(C)(C)C | 3300 | > 10000 | 18 |  | 
17 | COC(=O)N[C@H](C(=O)NN(Cc1ccc(-c2ccc3c(c2)OCO3)cc1)C[C@@](O)(Cc1ccccc1)C(=O)N[C@H]1c2ccccc2C[C@H]1O)C(C)(C)C | 1000 | > 10000 | 11 |  | 
18 | COC(=O)N[C@H](C(=O)NN(Cc1ccc(-c2ccncc2)cc1)C[C@@](O)(Cc1ccccc1)C(=O)N[C@H]1c2ccccc2C[C@H]1O)C(C)(C)C | 220 | > 10000 |  |  | 
19 | COC(=O)N[C@H](C(=O)NN(Cc1ccc(-c2cccnc2)cc1)C[C@@](O)(Cc1ccccc1)C(=O)N[C@H]1c2ccccc2C[C@H]1O)C(C)(C)C | 180 | > 10000 |  | 33 | 154
20 | COC(=O)N[C@H](C(=O)NN(Cc1ccc(C#Cc2ccccc2)cc1)C[C@@](O)(Cc1ccccc1)C(=O)N[C@H]1c2ccccc2C[C@H]1O)C(C)(C)C | > 10000 | > 10000 | 15 |  | 
21 | COC(=O)N[C@H](C(=O)NN(Cc1cccc(-c2ccccc2)c1)C[C@@](O)(Cc1ccccc1)C(=O)N[C@H]1c2ccccc2C[C@H]1O)C(C)(C)C | > 10000 | > 10000 | 23 |  | 
22 | COC(=O)N[C@H](C(=O)NN(Cc1cccc(C#Cc2ccccc2)c1)C[C@@](O)(Cc1ccccc1)C(=O)N[C@H]1c2ccccc2C[C@H]1O)C(C)(C)C | > 10000 | > 10000 | 23 |  | 
